From ChEMBL document CHEMBL1144551, “Enantioselective synthesis and antiviral activity of purine and pyrimidine cyclopentenyl C-nucleosides” (Bioorg Med Chem, 2007)
Calls of active or inactive are those of the source. The calls are words filed in the database; no cut-off is given here.

Legend:
Cowpox virus = assay: Antiviral activity against Cowpox virus; type: functional, organism-based
West Nile virus = assay: Antiviral activity against West Nile virus; type: functional, organism-based
[1] = test system: Human immunodeficiency virus 1; assay: Antiviral activity against HIV1 LA1 in human PBM cells; type: functional, organism-based; details: Human immunodeficiency virus 1, LA1, PBMC
How it was run: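 Human peripheral blood mononuclear (PBM) cells were infected with HIV-1 strain LAI, and antiviral activity was expressed as EC50.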

Dengue virus = assay: Antiviral activity against dengue virus; type: functional, organism-based
Vaccinia virus = assay: Antiviral activity against vaccinia virus; type: functional, organism-based; details: Orthopoxvirus vaccinia
Vero = assay: Cytotoxicity against Vero cells; type: cell-based; details: Chlorocebus sabaeus
Tacaribe virus = assay: Antiviral activity against tacaribe virus; type: functional, organism-based; details: Mammarenavirus tacaribeense
CCRF-CEM = assay: Cytotoxicity against CEM cells; type: cell-based; details: Homo sapiens
Human alphaherpesvirus 3 = assay: Antiviral activity against varicella zoster virus; type: functional, organism-based
Hepatitis C virus = assay: Antiviral activity against hepatitis C virus; type: functional, organism-based; details: Hepacivirus hominis
[2] = test system: Venezuelan equine encephalitis virus; assay: Antiviral activity against Venezulean equine encephalitis virus; type: functional, organism-based
Yellow fever virus = assay: Antiviral activity against yellow fever virus; type: functional, organism-based
Human alphaherpesvirus 2 = assay: Antiviral activity against herpes simplex virus 2; type: functional, organism-based
[3] = Cytotoxicity against PBM cells; type: cell-based; details: Homo sapiens, PBMC
Human alphaherpesvirus 1 = assay: Antiviral activity against HSV1; type: functional, organism-based
LLC-MK2 = assay: Cytotoxicity against LLC-MK2 cells; type: cell-based, Macaca mulatta; details: rhesus monkey
Punta Toro virus = assay: Antiviral activity against Punta Toro virus; type: functional, organism-based
SARS-CoV = assay: Antiviral activity against SARS coronavirus; type: functional, organism-based; details: Severe acute respiratory syndrome-related coronavirus

Row | Structure (SMILES) | EC50 (Cowpox virus) | IC50 (Cowpox virus) | EC50 (West Nile virus) | EC50 [1] | EC90 [1] | Activity (Dengue virus) | Activity (Vaccinia virus) | IC50 (Vero) | Activity (Tacaribe virus) | IC50 (CCRF-CEM) | Activity (Human alphaherpesvirus 3) | Activity (Hepatitis C virus) | Activity [2] | Activity (Yellow fever virus) | Activity (Human alphaherpesvirus 2) | IC50 (West Nile virus) | IC50 [3] | Activity (Human alphaherpesvirus 1) | Activity (LLC-MK2) | EC50 (Punta Toro virus) | also measured
1 | Nc1ncnc2c1ncn2[C@@H]1C=C(CO)[C@@H](O)[C@H]1O [NEOPLANOCIN A] | 8.4 µM | > 300 µM | > 51 µM | – | – | – | – | – | – | – | – | – | – | – | – | – | – | – | – | – | –
2 | Nc1ncnc2c([C@@H]3C=C(CO)[C@@H](O)[C@H]3O)c[nH]c12 | > 100 µM | > 100 µM | > 100 µM | 2 µM | 43.2 µM | inactive | inactive | > 100 µM | inactive | 10.6 µM | inactive | inactive | inactive | inactive | inactive | > 100 µM | 15.6 µM | inactive | Not Active | – | –
3 | Nc1nc(=O)c([C@@H]2C=C(CO)[C@@H](O)[C@H]2O)c[nH]1 | > 100 µM | > 100 µM | 11 µM | > 100 µM | > 100 µM | inactive | inactive | > 100 µM | inactive | > 100 µM | inactive | inactive | inactive | inactive | inactive | > 100 µM | > 100 µM | inactive | Not Active | > 100 µM | IC50 (Punta Toro virus): > 100 µM; EC50 (SARS-CoV): > 100 µM
4 | O=c1[nH]cc([C@@H]2C=C(CO)[C@@H](O)[C@H]2O)c(=O)[nH]1 | > 100 µM | > 100 µM | > 100 µM | > 100 µM | > 100 µM | inactive | inactive | > 100 µM | inactive | > 100 µM | inactive | inactive | inactive | inactive | inactive | > 100 µM | > 100 µM | inactive | Not Active | 65 µM | IC50 (Punta Toro virus): > 100 µM; EC50 (SARS-CoV): 49 µM; IC50 (SARS-CoV): > 100 µM
5 | Nc1nc(O)c2[nH]cc([C@@H]3C=C(CO)[C@@H](O)[C@H]3O)c2n1 | > 100 µM | > 100 µM | > 100 µM | > 100 µM | > 100 µM | inactive | inactive | > 100 µM | inactive | > 100 µM | inactive | inactive | inactive | inactive | inactive | > 100 µM | > 100 µM | inactive | Not Active | 2.5 µM | IC50 (Punta Toro virus): > 100 µM; EC50 (SARS-CoV): > 100 µM
6 | Cc1cn([C@H]2C[C@H](N=[N+]=[N-])[C@@H](CO)O2)c(=O)[nH]c1=O [ZIDOVUDINE] | – | – | – | – | – | – | – | – | – | – | – | – | – | – | – | – | > 100 µM | – | – | – | –
